Here are results for five molecules from ChEMBL document CHEMBL1124865, “Synthesis and biological evaluation of a series of parenteral 3'-quaternary ammonium cephalosporins” (J Med Chem, 1990).

In brackets after ≈: the same amount, converted by molar mass.

The test system of data set [1] is Serratia marcescens. In words: Antibacterial activity against Serratia marcescens SE3. Type of data set: functional. The following applies: Serratia marcescens; read-out: MIC.
Data set [2] relates to Enterobacter cloacae. As to the kind of experiment: Antibacterial activity against Enterobacter cloacae 265A. The note with it: Enterobacter cloacae; read-out: MIC. The class given is functional.
Data set [3] deals with Streptococcus pneumoniae. In words: Antibacterial activity against Streptococcus pneumoniae. Type of data set: functional. The note with it: Streptococcus pneumoniae; read-out: MIC.
Data set [4] is filed under the species Cavia porcellus. As to the kind of experiment: In vitro relative anticholinergic potential in isolated guinea pig trachea. Type of data set: functional. Put shortly:
(§1)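 Guinea pig trachea in Krebs' solution at 37.5 °C, 95% O2/5% CO2, pH 7.4, 2 g resting tension. Cumulative carbachol log dose-response curve (3-fold steps) run before and 30 min after adding antagonist at 1 mM. […] Tukey test on log2 dose ratios.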

The test system of data set [5] is Escherichia coli. In words: Antibacterial activity against Escherichia coli EC14. Type of data set: functional. The following applies: Escherichia coli; read-out: MIC.
For data set [6], the system named is Klebsiella pneumoniae. As to the kind of experiment: Antibacterial activity against Klebsiella pneumoniae X26. The class given is functional. The note with it: Klebsiella pneumoniae; read-out: MIC.
The test system of data set [7] is Pseudomonas aeruginosa. In words: Antibacterial activity against Pseudomonas aeruginosa PS18. Type of data set: functional. The following applies: Pseudomonas aeruginosa; read-out: MIC.
In data set [8] the test system is Enterococcus faecium. As to the kind of experiment: Antibacterial activity against Enterococcus faecium. Type of data set: functional. The following applies: Enterococcus faecium; read-out: MIC.
Data set [9] concerns Pseudomonas aeruginosa. As to the kind of experiment: Antibacterial activity against Pseudomonas aeruginosa X528. Type of data set: functional. The following applies: Pseudomonas aeruginosa; read-out: MIC.
Data set [10] in a line: In vitro dose required for anticholinergic activity in isolated guinea pig trachea. The class given is functional.
In data set [11] the test system is Enterobacter cloacae. As to the kind of experiment: Antibacterial activity against Enterobacter cloacae EB5. The class given is functional. The following applies: Enterobacter cloacae; read-out: MIC.
The subject of data set [12] is Staphylococcus aureus. In words: Antibacterial activity against penicillin G resistance Staphylococcus aureus. The class given is functional. The note with it: Staphylococcus aureus; read-out: MIC.
In data set [13] the test system is Staphylococcus aureus. In words: Antibacterial activity against penicillin G susceptible Staphylococcus aureus. The note with it: Staphylococcus aureus; read-out: MIC. The class given is functional.
Data set [14] deals with Escherichia coli. As to the kind of experiment: Antibacterial activity against Escherichia coli TEM. Type of data set: functional. The following applies: Escherichia coli; read-out: MIC.
Data set [15] concerns Streptococcus pyogenes. In words: Antibacterial activity against Streptococcus pyogenes. The class given is functional. The note with it: Streptococcus pyogenes; read-out: MIC.
Data set [16] has as its system Klebsiella pneumoniae. In words: microbe, parasite or virus in culture. Type of data set: functional. The following applies: Klebsiella pneumoniae; read-out: MIC.
In data set [17] the test system is Canis familiaris. In words: Percent of dose in dogs urine at the dose of 60 mg/kg. Type of data set: functional, Canis lupus familiaris. In outline:
(§2)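 Overnight-fasted female mongrel dogs with a Foley bladder catheter; bolus into the cephalic vein. Plasma and urine collected before dosing and over 24 h after. Antibacterial activity measured by microbiological assay.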

Data set [18] can be described thus: Terminal half life in dogs at the dose of 60 mg/kg. The class given is ADME, organism-based, Canis lupus familiaris. Also noted: dose 60 mg/kg. The following applies: dog, in vivo. In outline:
as §2

The species named for data set [19] is Cavia porcellus. As to the kind of experiment: In vitro relative anticholinergic activity in isolated guinea pig trachea. Type of data set: functional. The note with it: read-out: pA2 (converted). In outline:
as §1

For `CO/N=C(\C(=O)N[C@@H]1C(=O)N2C(C(=O)[O-])=C(C[n+]3csc(CCO)c3C)CS[C@H]12)c1csc(N)n1`, the MIC in data set [1] stood at 0.125 µg/mL (≈ 0.232 µM); in data set [2], 4 µg/mL (≈ 7.43 µM); in data set [3], 0.03 µg/mL (≈ 0.0557 µM); in [5], 0.06 µg/mL (≈ 0.111 µM); in data set [6], 0.03 µg/mL (≈ 0.0557 µM); in data set [7], 16 µg/mL (≈ 29.7 µM). For the same molecule, the MIC is 16 µg/mL (≈ 29.7 µM) in data set [8]; 8 µg/mL (≈ 14.9 µM) in [9]; 0.125 µg/mL (≈ 0.232 µM) in data set [11]; 4 µg/mL (≈ 7.43 µM) in data set [12]; 2 µg/mL (≈ 3.71 µM) in data set [13]; 0.03 µg/mL (≈ 0.0557 µM) in data set [14]. Besides, the MIC in data set [15] was 0.03 µg/mL (≈ 0.0557 µM); in data set [16], 4 µg/mL (≈ 7.43 µM). Moreover, in [4], the RAP came out at 1. In addition, the Dose ratio in data set [10] worked out at 1.27.

Usually half-life stands for how long it takes for the measured level to halve. A high value points to slow loss. For the molecule `CO/N=C(\C(=O)N[C@@H]1C(=O)N2C(C(=O)[O-])=C(C[n+]3cccc4occc43)CS[C@H]12)c1csc(N)n1`, the MIC in data set [1] was 0.25 µg/mL (≈ 0.486 µM); in data set [2] it was 4 µg/mL (≈ 7.77 µM); in [3], 0.06 µg/mL (≈ 0.117 µM); in [5], 0.06 µg/mL (≈ 0.117 µM); in data set [6] it was 0.06 µg/mL (≈ 0.117 µM); in [7], 8 µg/mL (≈ 15.5 µM). The MIC in [8] is 32 µg/mL (≈ 62.2 µM); in data set [9], 4 µg/mL (≈ 7.77 µM); in data set [11], 0.5 µg/mL (≈ 0.972 µM); in data set [12] it was 4 µg/mL (≈ 7.77 µM); in [13] it was 0.5 µg/mL (≈ 0.972 µM); in data set [14], 0.06 µg/mL (≈ 0.117 µM). The MIC in data set [15] was 0.06 µg/mL (≈ 0.117 µM); in data set [16], 8 µg/mL (≈ 15.5 µM). Besides, the “Percent of dose recovered in urine” value in [17] was 78%. The same molecule came in with a half-life in data set [18] of 1.67 h.

Consider `CO/N=C(\C(=O)N[C@@H]1C(=O)N2C(C(=O)[O-])=C(C[n+]3ccc4sc(C(=O)O)cc4c3)CS[C@H]12)c1csc(N)n1`, for which the MIC in data set [1] is 0.06 µg/mL (≈ 0.104 µM); in [2], 32 µg/mL (≈ 55.7 µM); in data set [3] it was below 0.008 µg/mL; in data set [5], below 0.008 µg/mL; in data set [6], below 0.008 µg/mL; in data set [7] it was 8 µg/mL (≈ 13.9 µM). The MIC in [8] is above 128 µg/mL; in data set [9], 2 µg/mL (≈ 3.48 µM); in data set [11], 0.06 µg/mL (≈ 0.104 µM); in data set [12], 16 µg/mL (≈ 27.8 µM); in data set [13], 2 µg/mL (≈ 3.48 µM); in data set [14], 0.03 µg/mL (≈ 0.0522 µM). Further, the MIC in [15] is below 0.008 µg/mL; in data set [16], 4 µg/mL (≈ 6.96 µM). Also, the “Percent of dose recovered in urine” value in data set [17] is on record as 98%. Moreover, in data set [4], the RAP was found to be 2. The Dose ratio in data set [10] was determined as 1.52. This molecule also had a half-life in data set [18] of 1.5 h.

Consider `CO/N=C(\C(=O)N[C@@H]1C(=O)N2C(C(=O)[O-])=C(C[n+]3ccc4sc(C)nc4c3)CS[C@H]12)c1csc(N)n1`, for which the Kb in data set [19] was 603 µM. Further, the MIC stood at 0.125 µg/mL (≈ 0.229 µM) in [1]; 2 µg/mL (≈ 3.67 µM) in data set [2]; 0.015 µg/mL (≈ 0.0275 µM) in [3]; 0.015 µg/mL (≈ 0.0275 µM) in [5]; 8 µg/mL (≈ 14.7 µM) in [7]; 128 µg/mL (≈ 235 µM) in [8]. For the same molecule, the MIC in [9] worked out at 4 µg/mL (≈ 7.33 µM); in [12], 2 µg/mL (≈ 3.67 µM); in data set [13] it was 2 µg/mL (≈ 3.67 µM); in data set [15], 0.008 µg/mL (≈ 0.0147 µM); in data set [16], 2 µg/mL (≈ 3.67 µM). Further, the RAP in data set [4] was 7.

Regarding `CO/N=C(\C(=O)N[C@@H]1C(=O)N2C(C(=O)[O-])=C(C[n+]3ccc4nc(C)sc4c3)CS[C@H]12)c1csc(N)n1`, in data set [19], the Kb is 955 µM. Further, the MIC in data set [1] came out at 0.25 µg/mL (≈ 0.458 µM); in data set [2], 16 µg/mL (≈ 29.3 µM); in data set [7], 8 µg/mL (≈ 14.7 µM); in [8], 128 µg/mL (≈ 235 µM); in data set [9], 8 µg/mL (≈ 14.7 µM); in data set [12], 4 µg/mL (≈ 7.33 µM). Further, the MIC is 1 µg/mL (≈ 1.83 µM) in [13], 0.015 µg/mL (≈ 0.0275 µM) in data set [15] and 1 µg/mL (≈ 1.83 µM) in data set [16]. This molecule also gave an RAP in [4] of 5.
